In the EternaBench riboswitch data:

System: MS2 coat protein
Assay: apparent Kd, MS2 coat protein; higher = weaker binding; RNA-MaP array; FMN 200 µM where present
How it was run: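 The apparent Kd comes from binding curves fitted cluster by cluster, filtered, and summarised as a median. Those curves followed SNAP-549-labelled MS2 coat protein from 0.7 or 1.5 nM, doubling to 3 µM, on Illumina sequencing-chip clusters where stalled E. coli RNA polymerase had transcribed the designs, without and then with constant ligand. The buffer was 100 mM Tris-HCl pH 7.5, 80 mM KCl, 4 mM MgCl2, BSA, DTT, yeast tRNA and Tween-20, and green signal was normalised to red-channel RNA signal and control-cluster median Fmax.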

[1] = designed as: OFF switch for flavin mononucleotide, no ligand
[2] = ligand present: flavin mononucleotide, designed as: OFF switch for flavin mononucleotide
[3] = designed as: ON switch for flavin mononucleotide, no ligand
[4] = ligand present: flavin mononucleotide, designed as: ON switch for flavin mononucleotide

AAGUAGAUCCGAGGAUAUACAAGGCGGAAACGCUACAUGAGGAUCACCCAUGUAGAAGGCGGAUCUACAGGUACUAAAGUACCA
apparent Kd [1]: 5.84 nM | apparent Kd [2]: 10.5 nM

AAGUAGGUAGGAUAUACAUGGAUAUACAUUCAUGUGGACCUACAUGAGGAUCACCCAUGUAGAAGGACCUAUAA
apparent Kd [1]: 40.4 nM | apparent Kd [2]: 58 nM

AAGUAGGUAGGAUAUACAUGGAUAUACAUUCAUGUGGAUUUACAUGAGGAUCACCCAUGUAGAAGGACCUAAUA
apparent Kd [1]: 118 nM | apparent Kd [2]: 30.8 nM

AAGUAUAGAGGAUAUAGUAGUUACAACAUGAGGAUCACCCAUGUUCUUCAUAACGUAGUUCUAGAAGGCUGAUAAA
apparent Kd [1]: 183 nM | apparent Kd [2]: 271 nM

AAGUAUAGAGGAUAUAGUGAGUACUACAUGAGGAUCACCCAUGUUCUUCAAAACGUAUUUCUAGAAGGCUGUUAAA
apparent Kd [1]: 45.3 nM | apparent Kd [2]: 86.7 nM

AAGUCAGCAGGAUAUGCGAUGGUGUACUAGGUAGUUUGCCCACAUGAGGAUCACCCAUGUAGAAGGGCUGGCUA
apparent Kd [1]: 14.7 nM | apparent Kd [2]: 21.4 nM

AAGUCUGGACGAGGAUAUCAGCUGUAACUGGCGUCAACAUGAGGAUCACCCAUGUUGCUAUAGGGUGAGAAGGCGUUUGGGCAA
apparent Kd [3]: 24.1 nM | apparent Kd [4]: 19.5 nM

AAGUCUGGACGAGGAUAUCAGUUGUAUCUAGAAUCAACAUGAGGAUCACCCAUGUUGCAAUAGGGUGAGAAGGCGUUUGGGCAA
apparent Kd [3]: 81.8 nM | apparent Kd [4]: 18.1 nM

AAGUGUCCUAAGGAUAUCGAAGCUAUCGGCUGCCGAGAAGGUAGGACAUGAGGAUCACCCAUGUACCGUGAGCC
apparent Kd [1]: 68.1 nM | apparent Kd [2]: 29.8 nM

AAGUUUAACGAAGGAUAUGGUUACAUGAGGAUCACCCAUGUAAUGGUUGUGAUAUUGAUUAAGUUCCAGAAGGUCGUAUACAUA
apparent Kd [1]: 109 nM | apparent Kd [2]: 301 nM

AAUAACAGAGGAUAUACGAAAAUAAGCGGAAACGCAAAGGGACAUGAGGAUCACCCAUGUAGAAGGCUGGAUAA
apparent Kd [1]: 32.6 nM | apparent Kd [2]: 183 nM

AAUAACAGAGGAUAUACUAUUUUAUGUAUUUAUUAUUUUGAACAUGAGGAUCACCCAUGUAGAAGGCUGAUUAA
apparent Kd [1]: 29.6 nM | apparent Kd [2]: 27.2 nM

AAUAACAGAGGAUAUACUAUUUUAUGUGUUUAUUGUUUUAAACAUGAGGAUCACCCAUGUAGAAGGCUGAAUGA
apparent Kd [1]: 37.6 nM | apparent Kd [2]: 54.4 nM

AAUAACAGAGGAUAUACUGUUUUAUGUAUUUAUUAUUUUGAACAUGAGGAUCACCCAUGUAGAAGGCUGAUUGA
apparent Kd [1]: 35.6 nM | apparent Kd [2]: 31.6 nM

AAUAACAGAGGAUAUACUGUUUUAUGUGUUUGUUAUUUUAAACAUGAGGAUCACCCAUGUAGAAGGCUGAAUAA
apparent Kd [1]: 22.5 nM | apparent Kd [2]: 21.7 nM

AAUAGCUAAGGAUAUACAUGAGGAUCACCCAUGUAAAACACUACUUGGAACCGCCUCGGUAGAAGGUAGAAAAU
apparent Kd [2]: 22.3 nM

AAUAUAAAAGAGCUGGAUACUCAAACAUGAGGAUCACCCAUGUAGGAUAUCAGCACGAUAAGUGCUGAGAAGGACAACCAGCUC
apparent Kd [1]: 14.6 nM | apparent Kd [2]: 15.6 nM

AAUAUAAAGAGCUGGCUCAAUUUAACAUGAGGAUCACCCAUGUAGGAUAUCAGCACGAUAAGUGCUGAGAAGGACAUCCAGCUC
apparent Kd [1]: 16.7 nM | apparent Kd [2]: 36 nM

AAUAUGAGCUGGUUUAAACUCAAAACAUGAGGAUCACCCAUGUAGGAUAUCAGCACGAUAAGUGCUGAGAAGGACAUCCAGCUC
apparent Kd [1]: 14.2 nM | apparent Kd [2]: 16.5 nM

AAUAUGUUGCAGAAGGUUAUAUUUAUUUAGUACCUCAUGACAUGAGGAUCACCCAUGUUUUUGUUGAAGGAUAUGCAAUAUAUU
apparent Kd [1]: 17.1 nM | apparent Kd [2]: 13.7 nM

AAUCGGGAGCAGAAGGCAUGUCAAAAGACAUGAGGAUCACCCAUGUAUAAAAGGCGAAAGCCGCAUGAGGAUAUGCUCCCGUAA
apparent Kd [3]: 29.4 nM | apparent Kd [4]: 5.81 nM

AAUCUGUCGGUAGGAUAUCAGUUAGGAGAGCCGACAUGAGGAUCACCCAUGUACAGAAUCAAGGGUGAGAAGGACCGGGUAGUA
apparent Kd [3]: 114 nM | apparent Kd [4]: 111 nM

AAUCUUUUUAUGGGAUUAGAAUAUGAGGAUAUCAUUUGUUUAUACAUGAGGAUCACCCAUGUUUCUGAGAAGGCAUAUAUAAUA
apparent Kd [3]: 44.6 nM | apparent Kd [4]: 10.2 nM

AAUGCACAUGAGGAUCACCCAUGUAAGACAAAGACAGGAUAUGGGCCGCAUGGCUCUGGCCCAGAAGGGUCAGUCG
apparent Kd [3]: 25 nM | apparent Kd [4]: 18.6 nM

AAUGCGGCAGGAUAUACAUGAGGAUCACCCAUGUAGAUCAGAUAUAUGGUCGAACCAUGUAGAAGGGCCGCAAA
apparent Kd [1]: 34.3 nM | apparent Kd [2]: 129 nM

AAUGUACUCGGAGGAUAUCCCACAUGAGGAUCACCCAUGUGGGUCACUGAUUCUCGUAUCGUCCGGGAGAAGGCCGAGAACUGA
apparent Kd [1]: 34.6 nM | apparent Kd [2]: 111 nM

AAUGUUUGAUUCCACUUACACAUGAGGAUCACCCAUGUUAUCGAGGAUAUGCAUUAGAGUGUUUAGCAGAAGGCGAUGUAAUUG
apparent Kd [1]: 8.46 nM | apparent Kd [2]: 25 nM

AAUUAACAUGAGGAUCACCCAUGUGAGGAUAUGGUAUUAUUUGGACAGUUAUGAUAUACCAGAAGGCACAAAUA
apparent Kd [1]: 32.6 nM | apparent Kd [2]: 45.9 nM
